Data from ChEMBL document CHEMBL3856239, “Synthesis and Antiobesity Properties of 6-(4-Chlorophenyl)-3-(4-((3,3-difluoro-1-hydroxycyclobutyl)methoxy)-3-methoxyphenyl)thieno[3,2-d]pyrimidin-4(3H)-one (BMS-814580): A Highly Efficacious Melanin Concentrating Hormone Receptor 1 (MCHR1) Inhibitor” (J Med Chem, 2016).
≈ marks a conversion by molar mass, not a printed value.

Assays:
[1] = AUC in dog at 10 mg/kg, po; format: ADME, organism-based, Canis lupus familiaris; conditions: in vivo
Method in brief: (§1)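 Rats, dogs and cynomolgus monkeys, n = 3: parent 1 mg/kg i.v. in PEG400:DMAC:water (70:5:25), or phosphate prodrug 10 mg/kg oral in Methocel:Tween80:water (0.5:0.1:99.4); plasma parent compound, Cmax, Tmax, AUC0-∞, half-life, clearance, Vss and bioavailability derived.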

Rattus norvegicus [2] = test: Antiobesity activity in DIO Sprague-Dawley rat model assessed as reduction in caloric intake at 0.1 mg/kg, po qd for 28 days relative to vehicle control; format: functional; parameters: scale not given: the % may be the effect or the level left
Method in brief: (§2)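 Obese male SD rats on diet-induced obesity, 8/group, dosed orally once daily for 28 days with phosphate prodrug (0.03–3 mg/kg parent) in 14% propylene glycol/1% Tween/85% water; rimonabant 10 mg/kg control; pair-fed groups matched to 1 and 3 mg/kg intake; body weight and food measured daily, % change versus vehicle.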

Rattus norvegicus [3] = test: Antiobesity activity in DIO Sprague-Dawley rat model assessed as reduction in body weight at 1 mg/kg, po qd for 28 days relative to vehicle control; format: functional; parameters: scale not given: the % may be the effect or the level left; method in brief: as §2
[4] = Oral bioavailability in dog at 10 mg/kg; format: ADME, organism-based, Canis lupus familiaris; conditions: in vivo
Method in brief: (§3)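 Full PK in rat, dog and cynomolgus monkey. Oral arm: phosphate prodrug at 10 mg/kg parent-equivalent in Methocel:Tween80:water (0.5:0.1:99.4). Intravenous arm: parent at 1 mg/kg in PEG400:DMAC:water (70:5:25). n = 3 per species; individual Tmax values reported for dog and monkey.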

[5] = Plasma concentration in DIO Sprague-Dawley rat assessed as parent compound level at 0.3 mg/kg, po for 28 days measured after 2 hrs; format: ADME, organism-based
Method in brief: (§4)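 Obese male DIO SD rats, 8/group, dosed orally once daily for 28 days with phosphate prodrug at 0.03–3 mg/kg. Vehicle 14% propylene glycol/1% Tween/85% water. Body weight and food intake recorded daily. Parent plasma levels at 2 and 24 h; prodrug detection limit <2 nM. Histopathology for biliary toxicity at study end.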

Rattus norvegicus [6] = test: Antiobesity activity in DIO Sprague-Dawley rat model assessed as reduction in caloric intake at 3 mg/kg, po qd for 28 days relative to vehicle control; format: functional; parameters: scale not given: the % may be the effect or the level left; method in brief: as §2
[7] = Cmax in cynomolgus monkey at 10 mg/kg, po; format: ADME, organism-based, Macaca fascicularis; parameters: dose 10 mg/kg, route oral; conditions: in vivo; method in brief: as §1
[8] = Plasma concentration in DIO Sprague-Dawley rat assessed as parent compound level at 3 mg/kg, po for 28 days measured after 2 hrs; format: ADME, organism-based; method in brief: as §4
[9] = Plasma concentration in DIO Sprague-Dawley rat assessed as parent compound level at 3 mg/kg, po for 28 days measured after 24 hrs
Rattus norvegicus [10] = test: Antiobesity activity in DIO Sprague-Dawley rat model assessed as reduction in caloric intake at 0.3 mg/kg, po qd for 28 days relative to vehicle control; format: functional; parameters: scale not given: the % may be the effect or the level left; method in brief: as §2
[11] = target: Melanin-concentrating hormone receptor 1 (Homo sapiens, UniProt Q99705); test: Binding affinity to MCHR1 (unknown origin)
Chain of Melanin-concentrating hormone receptor 1 (Q99705 whole entry): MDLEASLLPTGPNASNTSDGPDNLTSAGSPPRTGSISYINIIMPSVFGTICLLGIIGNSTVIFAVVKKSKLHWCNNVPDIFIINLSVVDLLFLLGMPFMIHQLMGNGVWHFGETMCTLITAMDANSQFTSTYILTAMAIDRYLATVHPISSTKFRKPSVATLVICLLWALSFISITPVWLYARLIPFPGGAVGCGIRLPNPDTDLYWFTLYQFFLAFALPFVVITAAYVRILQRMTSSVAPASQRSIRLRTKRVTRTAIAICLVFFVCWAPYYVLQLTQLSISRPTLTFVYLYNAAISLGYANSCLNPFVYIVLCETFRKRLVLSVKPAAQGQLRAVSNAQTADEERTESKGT

Rattus norvegicus [12] = test: Antiobesity activity in once daily orally dosed DIO Sprague-Dawley rat model assessed as reduction in caloric measured after 28 days relative to vehicle control; format: functional, organism-based; method in brief: as §2
[13] = AUC in rat at 10 mg/kg, po; format: ADME, organism-based; conditions: in vivo; method in brief: as §1
Rattus norvegicus [14] = test: Antiobesity activity in DIO Sprague-Dawley rat model assessed as reduction in caloric intake at 1 mg/kg, po qd for 28 days relative to vehicle control; format: functional; parameters: scale not given: the % may be the effect or the level left; method in brief: as §2
[15] = Tmax in rat at 10 mg/kg, po; format: ADME, organism-based; conditions: in vivo; method in brief: as §3
[16] = Tmax in dog at 10 mg/kg, po; format: ADME, organism-based, Canis lupus familiaris; conditions: in vivo; method in brief: as §3
[17] = Plasma concentration in DIO Sprague-Dawley rat assessed as parent compound level at 0.3 mg/kg, po for 28 days measured after 24 hrs; format: ADME, organism-based; method in brief: as §4
[18] = Protein binding in rabbit plasma assessed as unbound fraction; format: ADME, cell-free, Oryctolagus cuniculus
Method in brief: (§5)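 Plasma protein binding reported as % free drug in rat, DIO rat, dog, cynomolgus monkey, rabbit and human plasma.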

Rattus norvegicus [19] = test: Antiobesity activity in DIO Sprague-Dawley rat model assessed as reduction in body weight at 3 mg/kg, po qd for 28 days relative to vehicle control; format: functional; parameters: scale not given: the % may be the effect or the level left; method in brief: as §2
[20] = Tmax in cynomolgus monkey at 10 mg/kg, po; format: ADME, organism-based, Macaca fascicularis; conditions: in vivo; method in brief: as §3
[21] = Cmax in rat at 10 mg/kg, po; format: ADME, organism-based; parameters: dose 10 mg/kg, route oral; conditions: in vivo; method in brief: as §1
[22] = Protein binding in DIO rat plasma assessed as unbound fraction; format: ADME, cell-free; method in brief: as §5
Rattus norvegicus [23] = test: Toxicity in DIO Sprague-Dawley rat assessed as biliary lesion at 0.03 to 3 mg/kg, po administered once daily for 28 days by histophalogy analysis; format: organism-based; conditions: in vivo, 672 h; method in brief: as §4
Rattus norvegicus [24] = test: Antiobesity activity in DIO Sprague-Dawley rat model assessed as reduction in body weight at 0.3 mg/kg, po qd for 28 days relative to vehicle control; format: functional; parameters: scale not given: the % may be the effect or the level left; method in brief: as §2
[25] = Solubility of the compound in phosphate buffer at pH 6.4; format: physicochemical
Method in brief: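 Solubility of parent compounds and prodrugs measured in 50 mM phosphate buffer, pH 6.4.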

[26] = Oral bioavailability in cynomolgus monkey at 10 mg/kg; format: ADME, organism-based, Macaca fascicularis; conditions: in vivo; method in brief: as §3
[27] = Protein binding in dog plasma assessed as unbound fraction; format: ADME, cell-free, Canis lupus familiaris; method in brief: as §5
[28] = AUC in cynomolgus monkey at 10 mg/kg, po; format: ADME, organism-based, Macaca fascicularis; conditions: in vivo; method in brief: as §1
Rattus norvegicus [29] = test: Antiobesity activity in DIO Sprague-Dawley rat model assessed as reduction in body weight at 0.1 mg/kg, po qd for 28 days relative to vehicle control; format: functional; parameters: scale not given: the % may be the effect or the level left; method in brief: as §2
Rattus norvegicus [30] = test: Antiobesity activity in DIO Sprague-Dawley rat model assessed as reduction in body weight at 0.03 mg/kg, po qd for 28 days relative to vehicle control; format: functional; parameters: scale not given: the % may be the effect or the level left; method in brief: as §2
[31] = Oral bioavailability in rat at 10 mg/kg; format: ADME, organism-based; conditions: in vivo; method in brief: as §3
[32] = Protein binding in cynomolgus monkey plasma assessed as unbound fraction; format: ADME, cell-free, Macaca fascicularis; method in brief: as §5
Rattus norvegicus [33] = test: Toxicity in rat assessed as hepatobiliary lesions up to 100 mg/kg administered for 30 days; format: organism-based; conditions: in vivo, 720 h
Method in brief: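 Rats dosed daily with the phosphate prodrug for 30 days at up to 100 mg/kg; hepatobiliary lesions examined.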

Rattus norvegicus [34] = test: Antiobesity activity in DIO Sprague-Dawley rat model assessed as reduction in caloric intake at 0.03 mg/kg, po qd for 28 days relative to vehicle control; format: functional; parameters: scale not given: the % may be the effect or the level left; method in brief: as §2
[35] = Cmax in dog at 10 mg/kg, po; format: ADME, organism-based, Canis lupus familiaris; parameters: dose 10 mg/kg, route oral; conditions: in vivo; method in brief: as §1

## COc1cc(-n2cnc3cc(-c4ccc(Cl)cc4)sc3c2=O)ccc1OCC1(OP(=O)(O)O)CC(F)(F)C1
[1]
  AUC: 15.3 µM·h
Rattus norvegicus [2]
  Activity: 10.5%
Rattus norvegicus [3]
  Activity: 6.6%
[4]
  bioavailability: 33%
[5]
  concentration at 2 h: 2000 nM
Rattus norvegicus [6]
  Activity: 14.7%
[7]
  Cmax: 1200 nM
[8]
  concentration at 2 h: 13500 nM
[9]
  concentration at 24 h: 14400 nM
Rattus norvegicus [10]
  Activity: 12.8%
[11]
  Ki: 2920 nM
Rattus norvegicus [12]
  inhibition: Dose-dependent effect
[13]
  AUC: 107 µM·h
Rattus norvegicus [14]
  Activity: 14.5%
[15]
  Tmax: 6.7 h
[16]
  Tmax: 9.3 h
[17]
  concentration at 24 h: 1200 nM
[18]
  Fu: 0.2%
Rattus norvegicus [19]
  Activity: 7.8%
[20]
  Tmax: 10.7 h
[21]
  Cmax: 4000 nM
[22]
  Fu: 0.1%
Rattus norvegicus [23]
  Activity: Non-Toxic
Rattus norvegicus [24]
  Activity: 5%
[25]
  solubility: 4 µg/mL (≈ 6.84 µM)
[26]
  bioavailability: 46%
[27]
  Fu: 0.3%
[28]
  AUC: 87 µM·h
Rattus norvegicus [29]
  Activity: 3.2%
Rattus norvegicus [30]
  Activity: 1.7%
[31]
  bioavailability: 54%
[32]
  Fu: 0.4%
Rattus norvegicus [33]
  Activity: Non-Toxic
Rattus norvegicus [34]
  Activity: 6.5%
[35]
  Cmax: 1200 nM
